{"source": "ChEMBL document CHEMBL4371016", "about": "“Proline- and Arginine-Rich Peptides as Flexible Allosteric Modulators of Human Proteasome Activity” (J Med Chem, 2019)", "proteins": {"B1": {"name": "Proteasome Macropain subunit MB1 (Homo sapiens), P28074 (protein)", "chain": "MALASVLERPLPVNQRGFFGLGGRADLLDLGPGSLSDGLSLAAPGWGVPEEPGIEMLHGTTTLAFKFRHGVIVAADSRATAGAYIASQTVKKVIEINPYLLGTMAGGAADCSFWERLLARQCRIYELRNKERISVAAASKLLANMVYQYKGMGLSMGTMICGWDKRGPGLYYVDSEGNRISGATFSVGSGSVYAYGVMDRGYSYDLEVEQAYDLARRAIYQATYRDAYSGGAVNLYHVREDGWIRVSSDNVADLHEKYSGSTP"}}, "key": {"[1]": {"compound": "CC(C)C[C@H](NC(=O)[C@H](Cc1ccc(O)cc1)NC(=O)[C@@H]1CCCN1C(=O)[C@@H]1CCCN1C(=O)[C@H](CCCNC(=N)N)NC(=O)[C@@H]1CCCN1C(=O)[C@H](CCCNC(=N)N)NC(=O)[C@H](CCCNC(=N)N)NC(=O)[C@@H](N)CCCNC(=N)N)C(=O)N1CCC[C@H]1C(=O)N[C@@H](CCCNC(=N)N)C(=O)N[C@@H](Cc1c[nH]c2ccccc12)C(=O)NCC(=O)O", "assay": "(§1) Non-competitive mixed-type inhibition of SDS-activated human erythrocytes 20S proteasome chymotrypsin like activity assessed as substrate Vmax using Suc-LLVY-AMC as substrate measured every 2 mins up to 60 mins by fluorescence assay", "in_short": "(§2)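 SDS-activated CP at 1.4 nM. Suc-LLVY-AMC varied from 20 to 200 μM at inhibitor levels of 0.05, 0.1 and 0.2 μM. Fluorescence read kinetically at 37 °C. […] Three independent replicates.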"}, "[2]": {"compound": "CC(C)C[C@H](NC(=O)[C@H](Cc1ccc(O)cc1)NC(=O)[C@H](CCCNC(=N)N)NC(=O)[C@H](CCCNC(=N)N)NC(=O)[C@@H](N)CCCNC(=N)N)C(=O)N1CCC[C@H]1C(=O)N[C@@H](CCCNC(=N)N)C(=O)N[C@@H](Cc1c[nH]c2ccccc12)C(=O)NCC(N)=O", "assay": "as §1", "in_short": "as §2"}, "[3]": {"compound": "CC(C)C[C@H](NC(=O)[C@H](Cc1ccc(O)cc1)NC(=O)[C@@H]1CCCN1C(=O)[C@@H]1CCCN1C(=O)[C@H](CCCNC(=N)N)NC(=O)[C@@H]1CCCN1C(=O)[C@H](CCCNC(=N)N)NC(=O)[C@H](CCCNC(=N)N)NC(=O)[C@@H](N)CCCNC(=N)N)C(=O)N1CCC[C@H]1C(=O)N[C@@H](CCCNC(=N)N)C(=O)N[C@@H](Cc1c[nH]c2ccccc12)C(=O)NCC(=O)O", "assay": "(§3) Non-competitive mixed-type inhibition of SDS-activated human erythrocytes 20S proteasome chymotrypsin like activity assessed as substrate Km using Suc-LLVY-AMC as substrate measured every 2 mins up to 60 mins by fluorescence assay", "in_short": "as §2"}, "[4]": {"compound": "CC(C)C[C@H](NC(=O)[C@H](Cc1ccc(O)cc1)NC(=O)[C@H](CCCNC(=N)N)NC(=O)[C@H](CCCNC(=N)N)NC(=O)[C@@H](N)CCCNC(=N)N)C(=O)N1CCC[C@H]1C(=O)N[C@@H](CCCNC(=N)N)C(=O)N[C@@H](Cc1c[nH]c2ccccc12)C(=O)NCC(N)=O", "assay": "as §3", "in_short": "as §2"}}}
{"protein": "B1", "values": [{"measurement": "Vmax", "setting": "[1]", "value": 13.6, "unit": "s⁻¹"}, {"measurement": "Vmax", "setting": "[2]", "value": 13.5, "unit": "s⁻¹"}, {"measurement": "Km", "setting": "[3]", "value": 17.4, "unit": "µM"}, {"measurement": "Km", "setting": "[4]", "value": 14, "unit": "µM"}]}
